Test [1] addresses T1, Serine/threonine-protein kinase D2 (Homo sapiens) (UniProt Q9BZL6).
T1 sequence (whole entry): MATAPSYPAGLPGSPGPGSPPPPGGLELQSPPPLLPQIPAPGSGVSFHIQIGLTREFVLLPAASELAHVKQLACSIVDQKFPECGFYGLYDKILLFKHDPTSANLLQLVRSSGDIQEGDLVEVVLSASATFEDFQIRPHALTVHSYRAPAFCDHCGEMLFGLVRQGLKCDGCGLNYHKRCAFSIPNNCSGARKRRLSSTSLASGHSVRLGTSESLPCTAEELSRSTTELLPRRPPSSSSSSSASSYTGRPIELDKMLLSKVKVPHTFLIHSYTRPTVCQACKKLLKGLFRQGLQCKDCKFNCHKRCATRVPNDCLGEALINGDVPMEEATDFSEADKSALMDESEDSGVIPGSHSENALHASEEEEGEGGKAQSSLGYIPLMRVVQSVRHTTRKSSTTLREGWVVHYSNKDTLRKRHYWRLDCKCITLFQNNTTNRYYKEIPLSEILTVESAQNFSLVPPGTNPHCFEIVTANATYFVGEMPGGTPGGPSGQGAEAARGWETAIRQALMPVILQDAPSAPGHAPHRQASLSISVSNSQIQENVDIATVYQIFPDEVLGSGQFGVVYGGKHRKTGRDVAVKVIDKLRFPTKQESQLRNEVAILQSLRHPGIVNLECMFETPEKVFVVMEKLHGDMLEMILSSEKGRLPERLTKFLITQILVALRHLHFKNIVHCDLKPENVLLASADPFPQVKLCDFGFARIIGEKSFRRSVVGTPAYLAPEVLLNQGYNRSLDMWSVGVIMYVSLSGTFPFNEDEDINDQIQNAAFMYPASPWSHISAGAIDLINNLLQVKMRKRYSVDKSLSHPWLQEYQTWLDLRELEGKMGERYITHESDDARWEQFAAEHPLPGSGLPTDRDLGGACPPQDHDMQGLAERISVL
The test is described as follows: Inhibition of PRKD2 (unknown origin) at 1 uM relative to control. As to conditions: values are per cent of control. In a few lines: (§1)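 KinomeSCAN competitive binding panel of 100 kinases; compounds tested at 1 µM in duplicate; read-out is percent […] control.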

The target of test [2] is Tyrosine-protein kinase JAK2 (Homo sapiens) (UniProt O60674). The test is described as follows: Inhibition of JH1 catalytic domain of JAK2 (unknown origin) at 1 uM relative to control; values are per cent of control.
Sequence of Tyrosine-protein kinase JAK2 (Homo sapiens) (O60674 whole entry, the tested form may be a part): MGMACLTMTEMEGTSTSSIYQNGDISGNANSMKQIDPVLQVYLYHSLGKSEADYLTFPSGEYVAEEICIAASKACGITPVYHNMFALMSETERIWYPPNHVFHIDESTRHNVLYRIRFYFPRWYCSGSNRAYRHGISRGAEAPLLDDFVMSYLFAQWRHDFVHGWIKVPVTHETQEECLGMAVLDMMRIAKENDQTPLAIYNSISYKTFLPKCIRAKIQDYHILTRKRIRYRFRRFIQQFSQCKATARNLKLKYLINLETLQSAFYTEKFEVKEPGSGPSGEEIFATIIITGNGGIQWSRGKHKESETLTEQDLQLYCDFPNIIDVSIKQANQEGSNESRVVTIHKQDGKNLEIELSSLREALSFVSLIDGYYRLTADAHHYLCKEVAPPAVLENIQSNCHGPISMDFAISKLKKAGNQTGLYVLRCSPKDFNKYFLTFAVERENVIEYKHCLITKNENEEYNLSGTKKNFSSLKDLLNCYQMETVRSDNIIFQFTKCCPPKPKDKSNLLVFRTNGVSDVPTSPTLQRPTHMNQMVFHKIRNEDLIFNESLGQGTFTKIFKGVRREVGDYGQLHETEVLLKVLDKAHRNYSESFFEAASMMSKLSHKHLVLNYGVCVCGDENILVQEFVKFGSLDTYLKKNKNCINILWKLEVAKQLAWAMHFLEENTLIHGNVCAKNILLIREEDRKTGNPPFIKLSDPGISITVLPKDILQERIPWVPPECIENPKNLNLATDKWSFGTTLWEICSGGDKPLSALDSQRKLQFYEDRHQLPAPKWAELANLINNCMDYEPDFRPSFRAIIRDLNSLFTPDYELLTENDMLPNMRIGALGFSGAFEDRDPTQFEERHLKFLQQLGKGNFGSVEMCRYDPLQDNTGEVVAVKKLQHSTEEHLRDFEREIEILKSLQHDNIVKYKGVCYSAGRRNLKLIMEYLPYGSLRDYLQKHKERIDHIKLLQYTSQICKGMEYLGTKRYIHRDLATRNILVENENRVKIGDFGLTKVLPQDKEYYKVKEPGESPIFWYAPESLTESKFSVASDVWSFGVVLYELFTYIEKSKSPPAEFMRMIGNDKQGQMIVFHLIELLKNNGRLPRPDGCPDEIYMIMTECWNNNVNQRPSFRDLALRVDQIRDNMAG
In test [3] the target is T2, Protein kinase C epsilon type (Homo sapiens) (UniProt Q02156).
T2 sequence (whole entry): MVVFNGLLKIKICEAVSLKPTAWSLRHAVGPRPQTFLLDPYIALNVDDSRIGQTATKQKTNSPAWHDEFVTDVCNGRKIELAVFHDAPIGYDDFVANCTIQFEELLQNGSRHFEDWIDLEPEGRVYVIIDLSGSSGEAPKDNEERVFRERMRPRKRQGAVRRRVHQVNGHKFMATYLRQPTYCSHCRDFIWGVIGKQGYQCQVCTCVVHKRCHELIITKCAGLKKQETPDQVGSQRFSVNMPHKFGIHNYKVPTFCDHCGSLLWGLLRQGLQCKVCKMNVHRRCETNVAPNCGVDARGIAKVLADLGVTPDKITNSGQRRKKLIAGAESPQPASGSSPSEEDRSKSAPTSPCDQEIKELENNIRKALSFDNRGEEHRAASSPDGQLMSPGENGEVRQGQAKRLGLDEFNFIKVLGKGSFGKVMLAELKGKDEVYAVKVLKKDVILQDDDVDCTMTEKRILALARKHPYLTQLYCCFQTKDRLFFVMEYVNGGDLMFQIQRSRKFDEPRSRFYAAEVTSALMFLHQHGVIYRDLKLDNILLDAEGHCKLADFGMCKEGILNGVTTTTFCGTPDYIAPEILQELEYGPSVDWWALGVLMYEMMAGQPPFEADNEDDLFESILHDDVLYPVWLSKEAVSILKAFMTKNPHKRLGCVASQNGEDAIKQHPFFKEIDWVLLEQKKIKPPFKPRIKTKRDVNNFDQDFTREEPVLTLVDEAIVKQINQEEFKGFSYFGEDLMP
The test can be described thus: Inhibition of PRKCE (unknown origin) at 1 uM relative to control. As to conditions: values are per cent of control. In outline:
as §1

Test [4] has as its target Tyrosine-protein kinase ABL1 (Homo sapiens) (UniProt P00519). The test can be described thus: Inhibition of nonphosphorylated ABL1 (unknown origin) at 1 uM relative to control; values are per cent of control.
For test [5], the target named is Serine/threonine-protein kinase 32B (Homo sapiens) (UniProt Q9NY57). The test can be described thus: Inhibition of YANK2 (unknown origin) at 1 uM relative to control. As to conditions: values are per cent of control. In outline: as §1
Sequence of Serine/threonine-protein kinase 32B (Homo sapiens) (Q9NY57 whole entry): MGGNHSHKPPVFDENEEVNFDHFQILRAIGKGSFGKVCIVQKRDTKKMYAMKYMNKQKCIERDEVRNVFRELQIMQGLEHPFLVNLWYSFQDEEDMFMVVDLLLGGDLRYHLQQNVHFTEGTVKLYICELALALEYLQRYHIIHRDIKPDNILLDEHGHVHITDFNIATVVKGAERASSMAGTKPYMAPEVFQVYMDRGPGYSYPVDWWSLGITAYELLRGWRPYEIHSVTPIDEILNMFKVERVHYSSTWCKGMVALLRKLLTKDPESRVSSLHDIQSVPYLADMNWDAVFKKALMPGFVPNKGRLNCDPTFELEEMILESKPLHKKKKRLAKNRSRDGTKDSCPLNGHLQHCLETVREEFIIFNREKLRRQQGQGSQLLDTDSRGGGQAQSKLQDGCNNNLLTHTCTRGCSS
Test [6] concerns the target T3, Rhodopsin kinase GRK1 (Homo sapiens) (UniProt Q15835).
T3 sequence (whole entry): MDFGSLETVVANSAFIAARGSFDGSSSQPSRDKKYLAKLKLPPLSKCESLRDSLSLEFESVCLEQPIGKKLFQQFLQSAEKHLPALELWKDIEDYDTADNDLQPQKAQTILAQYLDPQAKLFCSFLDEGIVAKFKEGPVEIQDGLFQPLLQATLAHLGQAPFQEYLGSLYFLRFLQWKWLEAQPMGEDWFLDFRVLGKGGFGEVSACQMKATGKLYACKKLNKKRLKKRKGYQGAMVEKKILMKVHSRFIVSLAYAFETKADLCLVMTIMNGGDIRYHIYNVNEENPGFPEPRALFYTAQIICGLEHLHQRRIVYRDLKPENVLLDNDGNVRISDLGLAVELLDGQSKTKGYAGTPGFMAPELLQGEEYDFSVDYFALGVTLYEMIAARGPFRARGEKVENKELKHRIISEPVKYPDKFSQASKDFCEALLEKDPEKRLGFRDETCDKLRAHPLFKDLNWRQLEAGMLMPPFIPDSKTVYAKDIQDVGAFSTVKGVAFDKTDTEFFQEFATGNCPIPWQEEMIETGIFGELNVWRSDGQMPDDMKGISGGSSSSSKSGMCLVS
The test can be described thus: Inhibition of GRK1 (unknown origin) at 1 uM relative to control; values are per cent of control.

In test [7] the target is Fibroblast growth factor receptor 1 (Homo sapiens) (UniProt P11362). The test can be described thus: Inhibition of FGFR1 (unknown origin) at 1 uM relative to control; values are per cent of control.
Test [8] addresses Cyclin-dependent kinase 18 (Homo sapiens) (UniProt Q07002). The test can be described thus: Inhibition of PCTK3 (unknown origin) at 1 uM relative to control. As to conditions: values are per cent of control. In outline: as §1
For test [9], the target named is Non-receptor tyrosine-protein kinase TYK2 (Homo sapiens) (UniProt P29597). The test can be described thus: Inhibition of JH1 catalytic domain of TYK2 (unknown origin) at 1 uM relative to control. As to conditions: values are per cent of control. In a few lines: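 Competitive binding panel (KinomeSCAN) of 100 kinases, with compound tested at 1 µM in duplicate. The read-out was percent inhibition relative to control.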
Sequence of Non-receptor tyrosine-protein kinase TYK2 (Homo sapiens) (P29597 whole entry, the tested form may be a part): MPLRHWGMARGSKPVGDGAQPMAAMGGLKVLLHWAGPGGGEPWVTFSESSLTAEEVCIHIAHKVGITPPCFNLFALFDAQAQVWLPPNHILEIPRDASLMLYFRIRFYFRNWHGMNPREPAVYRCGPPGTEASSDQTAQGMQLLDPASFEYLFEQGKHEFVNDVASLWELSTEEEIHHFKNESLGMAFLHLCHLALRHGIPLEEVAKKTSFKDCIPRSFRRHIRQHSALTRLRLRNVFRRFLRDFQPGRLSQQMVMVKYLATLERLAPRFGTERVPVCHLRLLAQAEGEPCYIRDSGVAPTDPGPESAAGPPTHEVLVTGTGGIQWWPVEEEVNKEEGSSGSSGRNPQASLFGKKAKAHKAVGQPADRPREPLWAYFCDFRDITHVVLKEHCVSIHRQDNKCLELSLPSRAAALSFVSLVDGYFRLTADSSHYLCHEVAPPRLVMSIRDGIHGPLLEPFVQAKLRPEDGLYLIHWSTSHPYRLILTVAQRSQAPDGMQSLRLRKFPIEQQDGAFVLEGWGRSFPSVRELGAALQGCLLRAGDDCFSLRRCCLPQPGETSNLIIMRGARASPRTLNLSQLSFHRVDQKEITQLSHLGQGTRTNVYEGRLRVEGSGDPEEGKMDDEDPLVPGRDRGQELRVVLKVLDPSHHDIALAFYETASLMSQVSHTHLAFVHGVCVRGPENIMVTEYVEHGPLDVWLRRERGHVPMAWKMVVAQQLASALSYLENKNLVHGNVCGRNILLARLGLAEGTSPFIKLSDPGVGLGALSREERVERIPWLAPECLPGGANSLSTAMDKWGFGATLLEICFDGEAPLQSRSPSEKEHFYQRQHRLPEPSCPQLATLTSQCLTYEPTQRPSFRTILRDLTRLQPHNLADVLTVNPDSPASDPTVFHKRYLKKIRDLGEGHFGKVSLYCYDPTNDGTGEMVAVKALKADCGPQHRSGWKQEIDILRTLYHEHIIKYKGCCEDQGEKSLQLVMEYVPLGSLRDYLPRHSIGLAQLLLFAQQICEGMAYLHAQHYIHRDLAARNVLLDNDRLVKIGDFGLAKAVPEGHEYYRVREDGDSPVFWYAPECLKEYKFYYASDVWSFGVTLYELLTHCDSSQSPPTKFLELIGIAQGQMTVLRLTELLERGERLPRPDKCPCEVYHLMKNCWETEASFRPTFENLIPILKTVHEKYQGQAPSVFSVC

Test [10] deals with Calcium/calmodulin-dependent protein kinase type II subunit delta (Homo sapiens) (UniProt Q13557). The test can be described thus: Inhibition of CAMK2D (unknown origin) at 1 uM relative to control; values are per cent of control.
Sequence of Calcium/calmodulin-dependent protein kinase type II subunit delta (Homo sapiens) (Q13557 whole entry): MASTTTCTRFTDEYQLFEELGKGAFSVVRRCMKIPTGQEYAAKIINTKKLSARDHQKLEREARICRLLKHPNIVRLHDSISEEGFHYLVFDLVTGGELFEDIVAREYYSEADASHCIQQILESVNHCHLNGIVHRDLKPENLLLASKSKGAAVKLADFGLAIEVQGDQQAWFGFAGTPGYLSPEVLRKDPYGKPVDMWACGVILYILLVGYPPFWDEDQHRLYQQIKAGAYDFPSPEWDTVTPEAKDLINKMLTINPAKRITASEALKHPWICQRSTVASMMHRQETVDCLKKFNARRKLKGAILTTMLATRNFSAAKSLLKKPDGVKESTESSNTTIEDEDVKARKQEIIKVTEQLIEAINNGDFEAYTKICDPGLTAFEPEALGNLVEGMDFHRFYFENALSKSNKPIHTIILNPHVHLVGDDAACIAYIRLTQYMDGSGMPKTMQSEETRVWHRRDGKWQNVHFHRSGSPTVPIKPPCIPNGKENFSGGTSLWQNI

Among the data in ChEMBL document CHEMBL3259739, “Synthesis and structure-activity relationship of trisubstituted thiazoles as Cdc7 kinase inhibitors” (Eur J Med Chem, 2014) are residual binding, % of control and residual activity values, retold here.

Each structure is given as a SMILES string.

Sequence of Cyclin-dependent kinase 18 (Homo sapiens) (Q07002 whole entry, the tested form may be a part): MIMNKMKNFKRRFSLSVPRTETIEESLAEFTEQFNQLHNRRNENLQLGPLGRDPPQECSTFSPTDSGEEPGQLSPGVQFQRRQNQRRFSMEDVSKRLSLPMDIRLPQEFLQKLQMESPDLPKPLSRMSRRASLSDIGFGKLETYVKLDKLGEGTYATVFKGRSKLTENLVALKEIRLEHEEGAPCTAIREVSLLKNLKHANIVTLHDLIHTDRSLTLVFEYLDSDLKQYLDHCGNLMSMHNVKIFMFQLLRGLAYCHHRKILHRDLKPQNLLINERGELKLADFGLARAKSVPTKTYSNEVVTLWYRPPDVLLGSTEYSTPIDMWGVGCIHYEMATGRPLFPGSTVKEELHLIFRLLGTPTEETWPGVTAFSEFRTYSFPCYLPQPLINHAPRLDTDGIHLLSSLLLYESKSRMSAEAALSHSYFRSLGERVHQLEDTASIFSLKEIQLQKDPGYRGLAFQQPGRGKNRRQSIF
Sequence of Tyrosine-protein kinase ABL1 (Homo sapiens) (P00519 whole entry): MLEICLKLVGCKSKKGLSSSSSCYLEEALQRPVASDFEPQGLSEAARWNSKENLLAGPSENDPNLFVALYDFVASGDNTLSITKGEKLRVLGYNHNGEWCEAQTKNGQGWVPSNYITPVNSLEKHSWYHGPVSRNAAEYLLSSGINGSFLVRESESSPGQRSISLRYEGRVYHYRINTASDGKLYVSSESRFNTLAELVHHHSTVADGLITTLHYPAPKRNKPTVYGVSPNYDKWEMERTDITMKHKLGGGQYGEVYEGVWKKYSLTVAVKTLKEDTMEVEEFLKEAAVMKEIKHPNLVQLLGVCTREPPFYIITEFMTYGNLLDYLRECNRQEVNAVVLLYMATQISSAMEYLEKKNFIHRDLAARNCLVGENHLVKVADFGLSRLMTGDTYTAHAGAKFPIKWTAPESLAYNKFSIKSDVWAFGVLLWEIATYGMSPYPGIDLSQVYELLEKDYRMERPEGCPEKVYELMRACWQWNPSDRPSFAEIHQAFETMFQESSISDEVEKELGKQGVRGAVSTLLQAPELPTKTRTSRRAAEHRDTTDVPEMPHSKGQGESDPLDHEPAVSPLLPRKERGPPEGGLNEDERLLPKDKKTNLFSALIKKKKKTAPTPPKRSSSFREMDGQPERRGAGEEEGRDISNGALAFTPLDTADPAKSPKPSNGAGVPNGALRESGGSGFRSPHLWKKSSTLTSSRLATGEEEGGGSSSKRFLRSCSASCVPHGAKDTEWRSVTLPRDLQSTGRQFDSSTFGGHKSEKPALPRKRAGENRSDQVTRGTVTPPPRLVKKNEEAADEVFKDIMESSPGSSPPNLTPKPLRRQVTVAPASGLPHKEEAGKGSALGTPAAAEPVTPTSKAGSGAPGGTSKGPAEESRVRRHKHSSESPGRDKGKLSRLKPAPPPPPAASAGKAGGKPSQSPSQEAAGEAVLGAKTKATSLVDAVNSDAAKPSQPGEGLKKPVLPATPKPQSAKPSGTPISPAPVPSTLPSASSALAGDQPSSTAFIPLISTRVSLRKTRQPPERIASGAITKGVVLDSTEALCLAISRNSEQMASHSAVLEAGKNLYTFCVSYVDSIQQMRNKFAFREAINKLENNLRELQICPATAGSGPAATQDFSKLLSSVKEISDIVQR

As to `CCOC(=O)c1sc(-c2ccncc2)nc1O`, the residual binding, % of control in test [1] is 99%; in test [3], 100%; in test [5] it was 82%; in test [8], 76%; in test [9], 100%. Also, the residual activity in [2] came out at 100%; in test [4], 87%; in [6] it was 99%; in test [7], 89%; in [10], 79%.
As to `NC(=O)c1sc(-c2ccnc(N)n2)nc1-c1ccc(Cl)cc1Cl`, the residual binding, % of control is 92% in test [1]; 73% in test [3]; 100% in test [5]; 100% in test [8]; 100% in test [9]. In addition, the residual activity is 100% in test [2]; 100% in test [4]; 75% in test [6]; 87% in test [7]; 90% in test [10].
In the case of `COc1ccc(-c2nc(-c3ccnc(N)n3)sc2C(N)=O)c(Cl)c1`, the residual binding, % of control in test [1] amounted to 77%; in [3], 100%; in test [5], 88%; in [8] it was 100%; in test [9], 94%. The residual activity in test [2] was found to be 100%; in test [4], 100%; in test [6] it was 100%; in test [7], 100%; in [10] it was 93%.
